Results published in ChEMBL document CHEMBL3860041, “Synthesis, biological evaluation and molecular modeling study of some new methoxylated 2-benzylthio-quinazoline-4(3H)-ones as nonclassical antifolates” (Bioorg Med Chem Lett, 2016).

Key:
Dihydrofolate reductase = molecular target: T1, Dihydrofolate reductase (Bos taurus, UniProt P00376); experiment: Inhibition of bovine liver DHFR preincubated for 2 mins followed by addition of FH2 as substrate and NADPH
T1 sequence (P00376 whole entry): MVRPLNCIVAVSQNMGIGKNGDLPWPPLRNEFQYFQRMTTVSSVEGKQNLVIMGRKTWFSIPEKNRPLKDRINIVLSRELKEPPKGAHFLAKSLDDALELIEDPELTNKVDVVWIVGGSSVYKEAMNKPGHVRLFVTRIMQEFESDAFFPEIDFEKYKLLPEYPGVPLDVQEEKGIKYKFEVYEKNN

[1] = Growth inhibition of human K562 cells at 10 uM after 48 hrs by SRB assay relative to control; type: functional; conditions: K562, 48 h, read-out: GI
Summary of the method: (§1)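 NCI 60-cell-line panel, nine tumor subpanels; compounds tested at a single dose of 10 μM in the primary screen.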

[2] = Growth inhibition of human MOLT4 cells at 10 uM after 48 hrs by SRB assay relative to control; type: functional; conditions: MOLT-4, 48 h, read-out: GI; summary of the method: as §1
[3] = Growth inhibition of human RPMI8226 cells at 10 uM after 48 hrs by SRB assay relative to control; type: functional; conditions: RPMI-8226, 48 h, read-out: GI; summary of the method: as §1
[4] = Growth inhibition of human SR cells at 10 uM after 48 hrs by SRB assay relative to control; type: functional; conditions: read-out: GI
Summary of the method: (§2)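 Primary screen across the full NCI 60 human tumour cell line panel, which covers nine tumour subpanels. A single dose of 10 μM was applied to each line, and growth was recorded for each cell line.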

[5] = Growth inhibition of human HOP92 cells at 10 uM after 48 hrs by SRB assay relative to control; type: functional; conditions: HOP-92, 48 h, read-out: GI; summary of the method: as §1
[6] = Growth inhibition of human NCI-H23 cells at 10 uM after 48 hrs by SRB assay relative to control; type: functional; conditions: NCI-H23, 48 h, read-out: GI; summary of the method: as §1
[7] = Growth inhibition of human HCT116 cells at 10 uM after 48 hrs by SRB assay relative to control; type: functional; conditions: HCT-116, 48 h, read-out: GI; summary of the method: as §1
[8] = Growth inhibition of human HT-29 cells at 10 uM after 48 hrs by SRB assay relative to control; type: functional; conditions: HT-29, 48 h, read-out: GI; summary of the method: as §1
[9] = Growth inhibition of human SW620 cells at 10 uM after 48 hrs by SRB assay relative to control; type: functional; conditions: SW-620, 48 h, read-out: GI; summary of the method: as §2
[10] = Growth inhibition of human SF268 cells at 10 uM after 48 hrs by SRB assay relative to control; type: functional; conditions: SF-268, 48 h, read-out: GI; summary of the method: as §1
[11] = Growth inhibition of human SF539 cells at 10 uM after 48 hrs by SRB assay relative to control; type: functional; conditions: SF-539, 48 h, read-out: GI; summary of the method: as §1
[12] = Growth inhibition of human SNB75 cells at 10 uM after 48 hrs by SRB assay relative to control; type: functional; conditions: SNB-75, 48 h, read-out: GI; summary of the method: as §2
[13] = Growth inhibition of human LOXIMVI cells at 10 uM after 48 hrs by SRB assay relative to control; type: functional; conditions: LOX IMVI, read-out: GI; summary of the method: as §1
[14] = Growth inhibition of human SK-MEL-28 cells at 10 uM after 48 hrs by SRB assay relative to control; type: functional; conditions: SK-MEL-28, 48 h, read-out: GI; summary of the method: as §2
[15] = Growth inhibition of human SK-MEL-5 cells at 10 uM after 48 hrs by SRB assay relative to control; type: functional; conditions: SK-MEL-5, 48 h, read-out: GI; summary of the method: as §2
[16] = Growth inhibition of human UACC257 cells at 10 uM after 48 hrs by SRB assay relative to control; type: functional; conditions: UACC-257, 48 h, read-out: GI; summary of the method: as §2
[17] = Growth inhibition of human UACC62 cells at 10 uM after 48 hrs by SRB assay relative to control; type: functional; conditions: UACC-62, 48 h, read-out: GI; summary of the method: as §2
[18] = Growth inhibition of human IGROV1 cells at 10 uM after 48 hrs by SRB assay relative to control; type: functional; conditions: IGROV-1, 48 h, read-out: GI; summary of the method: as §1
[19] = Growth inhibition of human OVCAR3 cells at 10 uM after 48 hrs by SRB assay relative to control; type: functional; conditions: OVCAR-3, 48 h, read-out: GI; summary of the method: as §1
[20] = Growth inhibition of human OVCAR4 cells at 10 uM after 48 hrs by SRB assay relative to control; type: functional; conditions: OVCAR-4, 48 h, read-out: GI; summary of the method: as §1
[21] = Growth inhibition of human A498 cells at 10 uM after 48 hrs by SRB assay relative to control; type: functional; conditions: A498, 48 h, read-out: GI; summary of the method: as §1
[22] = Growth inhibition of human ACHN cells at 10 uM after 48 hrs by SRB assay relative to control; type: functional; conditions: read-out: GI; summary of the method: as §1
[23] = Growth inhibition of human Caki1 cells at 10 uM after 48 hrs by SRB assay relative to control; type: functional; conditions: CAKI-1, 48 h, read-out: GI; summary of the method: as §1
[24] = Growth inhibition of human UO31 cells at 10 uM after 48 hrs by SRB assay relative to control; type: functional; conditions: UO-31, 48 h, read-out: GI; summary of the method: as §2
[25] = Growth inhibition of human MCF7 cells at 10 uM after 48 hrs by SRB assay relative to control; type: functional; conditions: MCF7, 48 h, read-out: GI; summary of the method: as §1
[26] = Growth inhibition of human BT549 cells at 10 uM after 48 hrs by SRB assay relative to control; type: functional; conditions: BT-549, 48 h, read-out: GI; summary of the method: as §1

| Compound | IC50 (Dihydrofolate reductase) | inhibition of growth at 10 µM [1] | inhibition of growth at 10 µM [2] | inhibition of growth at 10 µM [3] | inhibition of growth at 10 µM [4] | inhibition of growth at 10 µM [5] | inhibition of growth at 10 µM [6] | inhibition of growth at 10 µM [7] | inhibition of growth at 10 µM [8] | inhibition of growth at 10 µM [9] | inhibition of growth at 10 µM [10] | inhibition of growth at 10 µM [11] | inhibition of growth at 10 µM [12] | inhibition of growth at 10 µM [13] | inhibition of growth at 10 µM [14] | inhibition of growth at 10 µM [15] | inhibition of growth at 10 µM [16] | inhibition of growth at 10 µM [17] | inhibition of growth at 10 µM [18] | inhibition of growth at 10 µM [19] | also measured |
| --- | --- | --- | --- | --- | --- | --- | --- | --- | --- | --- | --- | --- | --- | --- | --- | --- | --- | --- | --- | --- | --- |
| COc1ccc(-n2c(SCc3cc(OC)c(OC)c(OC)c3)nc3ccc(Cl)cc3c2=O)cc1 | 3000 nM | 28.6% | 27.6% | 33.8% | < 10% | 42.9% | 20.2% | 33.3% | 17% | < 10% | 15.2% | 12.7% | < 10% | 18% | < 10% | 15.1% | 11.2% | 33.9% | 16.3% | < 10% | inhibition of growth at 10 µM [20]: 28.3%; inhibition of growth at 10 µM [21]: 49.1%; inhibition of growth at 10 µM [22]: 16.4%; inhibition of growth at 10 µM [23]: 33%; inhibition of growth at 10 µM [24]: 52.1%; inhibition of growth at 10 µM [25]: 15.6%; inhibition of growth at 10 µM [26]: < 10% |
| COc1cc(CSc2nc3ccc(Cl)cc3c(=O)n2-c2ccccc2)cc(OC)c1OC | 800 nM | 61.8% | 30.3% | < 10% | 54.4% | 11.1% | 21% | 38.2% | 33% | 20.3% | 22.3% | 21.1% | 24.3% | 20.7% | < 10% | 18.8% | 10.3% | 35.9% | 27.5% | 22.2% | inhibition of growth at 10 µM [20]: 18.3%; inhibition of growth at 10 µM [21]: 18.3%; inhibition of growth at 10 µM [22]: 21.1%; inhibition of growth at 10 µM [23]: 26.1%; inhibition of growth at 10 µM [24]: 52.2%; inhibition of growth at 10 µM [25]: 23.1%; inhibition of growth at 10 µM [26]: < 10% |
| COc1cc2nc(SCc3cc(OC)c(OC)c(OC)c3)n(-c3ccccc3OC)c(=O)c2cc1OC | 800 nM | 72.7% | 53.2% | 28.8% | 76.2% | 34.2% | 20.1% | 12% | 33.4% | 23.6% | 30.1% | 10.1% | 37.2% | 22.7% | 21.1% | < 10% | < 10% | 27.5% | 16.9% | 51.8% | inhibition of growth at 10 µM [20]: 16.9%; inhibition of growth at 10 µM [21]: 74.6%; inhibition of growth at 10 µM [22]: 11.5%; inhibition of growth at 10 µM [23]: 57.1%; inhibition of growth at 10 µM [24]: 63.7%; inhibition of growth at 10 µM [25]: 23%; inhibition of growth at 10 µM [26]: 12.5% |
